Measurements reported in ChEMBL document CHEMBL1137577, “Inhibitors of the interaction of a thyroid hormone receptor and coactivators: preliminary structure-activity relationships” (J Med Chem, 2007).
Values after ≈ are worked out from the molar mass of the structure shown. Values joined by “and” are separate entries in the source; they are usually repeats but may differ in a detail not shown here. Identical values can stand only once.

Tests used:
[1] = target: T1, Thyroid hormone receptor alpha (Homo sapiens, UniProt P10827); experiment: Displacement of labeled SRC2-2 from human TRalpha by FP assay
T1 sequence (P10827 whole entry): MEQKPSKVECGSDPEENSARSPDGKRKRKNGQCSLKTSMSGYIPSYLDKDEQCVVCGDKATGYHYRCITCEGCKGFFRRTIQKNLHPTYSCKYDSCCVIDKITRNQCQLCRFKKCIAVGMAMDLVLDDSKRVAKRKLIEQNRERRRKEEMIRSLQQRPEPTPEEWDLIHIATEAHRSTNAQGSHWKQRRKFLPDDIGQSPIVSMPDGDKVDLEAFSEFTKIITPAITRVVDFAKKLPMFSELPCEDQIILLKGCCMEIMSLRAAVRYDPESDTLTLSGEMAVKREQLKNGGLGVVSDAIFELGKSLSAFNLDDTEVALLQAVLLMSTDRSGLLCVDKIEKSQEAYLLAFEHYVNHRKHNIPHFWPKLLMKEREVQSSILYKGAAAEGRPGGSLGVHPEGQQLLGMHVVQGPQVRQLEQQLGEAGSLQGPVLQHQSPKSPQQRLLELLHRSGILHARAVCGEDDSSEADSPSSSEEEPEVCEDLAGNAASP

[2] = target: T2, Thyroid hormone receptor beta (Homo sapiens, UniProt P10828); experiment: Displacement of labeled SRC2-2 from human TRbeta expressed in BL21 (DE3) cells FP assay; format: cell-based
T2 sequence (P10828 whole entry): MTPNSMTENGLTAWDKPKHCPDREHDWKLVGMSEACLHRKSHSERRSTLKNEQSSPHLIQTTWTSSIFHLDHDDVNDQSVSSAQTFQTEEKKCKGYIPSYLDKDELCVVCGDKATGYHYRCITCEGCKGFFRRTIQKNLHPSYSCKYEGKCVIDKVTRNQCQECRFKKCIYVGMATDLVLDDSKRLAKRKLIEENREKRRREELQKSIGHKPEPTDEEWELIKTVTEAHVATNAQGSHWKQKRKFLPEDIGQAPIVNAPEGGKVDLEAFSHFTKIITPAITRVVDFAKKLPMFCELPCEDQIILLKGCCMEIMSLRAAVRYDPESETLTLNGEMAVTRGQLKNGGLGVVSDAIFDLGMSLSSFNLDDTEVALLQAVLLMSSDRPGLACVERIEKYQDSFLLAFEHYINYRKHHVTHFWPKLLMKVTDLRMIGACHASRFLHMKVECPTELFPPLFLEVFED
Summary of the method: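 Competitive fluorescence polarization. Assay liquid was PBS containing 5% DMSO. For TRβ, hTRβ1 LBD (His6, T209-D461) was expressed in BL21 (DE3).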

ARO = experiment: Cytotoxicity against human ARO cells after 48 hrs by MTS assay; format: functional; details: read-out: LD50 (the source's name)
U2OS = experiment: Cytotoxicity against human U2OS cells after 48 hrs by MTS assay; format: functional; details: read-out: LD50 (the source's name)
[3] = Permeability across artificial membrane at pH 7.4 by PAMPA assay
physchem = details: PBS

SMILES | IC50 [1] | IC50 [2] | CC50 (ARO; Homo sapiens, ARO, 48 h) | CC50 (U2OS; Homo sapiens, U2OS, 48 h) | Papp [3] | solubility (physchem) | permeability [3] | CC50 (ARO) | CC50 (U2OS)
CCCCCCc1ccc(C(=O)CCNCCC)cc1 | 25.8 µM | 15.2 µM | 107 µM | 160 µM | 254 ×10⁻⁶ cm/s | 354 µM (≈ 97.5 µg/mL) |  |  | 
CCCCCCc1ccc(C(=O)CCN2CCC(C(=O)OC)CC2)cc1 | 6.3 µM | 3.9 µM | 8.2 µM | 19.7 µM | 145 ×10⁻⁶ cm/s | 27 µM (≈ 9.71 µg/mL) |  |  | 
C#CC(=O)Oc1ccc(CCCCCC)cc1 | 16.7 µM | 6.2 µM | 7.9 µM | 13.9 µM | 21 ×10⁻⁶ cm/s | 18 µM (≈ 4.15 µg/mL) |  |  | 
CCCCCCc1ccc(NC(=O)C=C(C)C)cc1 | > 100 µM | > 100 µM | > 200 µM | > 200 µM | 98 ×10⁻⁶ cm/s | 37 µM (≈ 9.6 µg/mL) |  |  | 
C/C=C/C(=O)c1ccc(CCCCCCC)cc1 | 18.9 µM | 7.6 µM | 1.4 µM | 11.6 µM | 7 ×10⁻⁶ cm/s | 41 µM (≈ 10 µg/mL) |  |  | 
C=CC(=O)c1ccc(CCCCCCCC)cc1 | 21.4 µM | 11.4 µM | 111 µM | 50.5 µM |  |  |  |  | 
C/C=C/C(=O)Nc1ccc(CCCCCC)cc1 | > 100 µM | > 100 µM | > 200 µM | > 200 µM | 432 ×10⁻⁶ cm/s | 42 µM (≈ 10.3 µg/mL) |  |  | 
CCCCCCc1ccc(C(=O)/C=C\C(=O)O)cc1 | 19.2 µM | 17.7 µM | 5.5 µM | 57.4 µM | 66 ×10⁻⁶ cm/s | 252 µM (≈ 65.6 µg/mL) |  |  | 
C=C(CC(=O)Nc1ccc(CCCCCC)cc1)C(=O)O | > 100 µM | > 100 µM | 183 µM | 124 µM | 57 ×10⁻⁶ cm/s | 286 µM (≈ 82.8 µg/mL) |  |  | 
C=CC(=O)[C@H]1CC[C@H](CC(C)(C)C)CC1 | 75.6 µM | 69.1 µM | 92.8 µM | 50.2 µM |  |  |  |  | 
CCCCCCc1ccc(C(=O)CF)cc1 | > 100 µM | > 100 µM | 2.4 µM | 69 µM |  | 95 µM (≈ 21.1 µg/mL) |  |  | 
CCCCCCc1ccc(C(=O)C2CO2)cc1 (centres undefined) | 47.7 µM | 23.1 µM | > 200 µM | 58 µM |  | 204 µM (≈ 47.4 µg/mL) | 1117 10^-6 cm/s |  | 
C=CC(=O)c1ccc(CCCCC)cc1 | 60.9 µM | 33.9 µM | 20 µM | 22.7 µM |  |  |  |  | 
CCCCCCc1ccc(C(=O)CCN(C)CCc2ccccc2)cc1 | 3.6 µM | 1.5 µM | 2.5 µM | 18.4 µM |  | 15 µM (≈ 5.27 µg/mL) |  |  | 
C=CC(=O)c1ccc(CCCCCC)cc1 | 28.1 µM and 45.2 µM |  |  | 10.1 µM | 38 ×10⁻⁶ cm/s | 36 µM (≈ 7.79 µg/mL) |  | 4.5 µM and 29.5 µM | 18.8 µM
CCCC(=O)Nc1cccc2c1CCCC2 | 85.3 µM | 69.8 µM | 54.7 µM | 101 µM |  |  |  |  | 
CCCCCCc1ccc(C(=O)CCN(CCCC)CCCC)cc1 | 6.9 µM | 4.2 µM | 5.4 µM | 25.5 µM |  | 152 µM (≈ 52.5 µg/mL) |  |  | 
CCCCCCc1ccc(NC(=O)CCC(=O)O)cc1 | > 100 µM | > 100 µM |  |  |  |  |  |  | 
C#CC(=O)Nc1ccc(CCCCCC)cc1 | 68.9 µM | 35.1 µM | 8 µM | 17.1 µM | 621 ×10⁻⁶ cm/s | 60 µM (≈ 13.8 µg/mL) |  |  | 
CCCCCCc1ccc(C(=O)CCl)cc1 | 47.7 µM | 23.1 µM |  |  |  |  |  |  | 
C=CC(=O)Nc1ccc(CCCCCC)cc1 | 21.6 µM | 17.9 µM | 113 µM | 66.5 µM | 833 ×10⁻⁶ cm/s | 47 µM (≈ 10.9 µg/mL) |  |  | 

SMILES | IC50 [1] | IC50 [2] | CC50 (ARO; Homo sapiens, ARO, 48 h) | CC50 (U2OS; Homo sapiens, U2OS, 48 h) | Papp [3] | solubility (physchem) | permeability [3] | CC50 (ARO) | CC50 (U2OS)
CCCCCCc1ccc(C(=O)CCN(C)CCO)cc1 | 3 µM | 1.6 µM | 13.2 µM | 13.2 µM |  | 97 µM (≈ 28.3 µg/mL) |  |  | 
CCCCCCc1ccc(C(=O)CCN(C)Cc2ccco2)cc1 | 22.6 µM | 12.1 µM |  |  |  |  |  |  | 
C=CC(=O)c1ccc(CC(C)(C)C)cc1 | 69.6 µM | 43.5 µM | 5.8 µM | 27.5 µM |  |  |  |  | 
CCCCCCc1ccc(C(=O)CCN(C2CCCCC2)C2CCCCC2)cc1 | 16.5 µM | 12.7 µM |  |  |  |  |  |  | 
CCCCCCc1ccc(C(=O)CCN(C)C)cc1 | […] | 4.3 µM |  |  |  |  |  |  | 
C=CC(=O)Oc1ccc(CCC)cc1 | > 100 µM | 61 µM | 4.8 µM | 121 µM |  |  |  |  | 
C/C=C(\C)C(=O)c1ccc(CCCCCCC)cc1 | > 100 µM | > 100 µM | > 200 µM | > 200 µM |  | 36 µM (≈ 9.3 µg/mL) |  |  | 
C=CC(=O)Oc1ccccc1CCCCCC | 39.1 µM | 8.2 µM | 14.6 µM | 19.4 µM |  |  |  |  | 
C=CC(=O)c1ccc(CCCCCCC)cc1 | 23 µM | 10.5 µM | 69.2 µM | 36.7 µM |  |  |  |  | 
CCCCCCc1ccc(C(=O)CC)cc1 | > 100 µM | > 100 µM |  |  |  |  |  |  | 
CCCCCCc1ccc(C(=O)CCCBr)cc1 | > 100 µM | > 100 µM | 28.7 µM | 25.3 µM | 58 ×10⁻⁶ cm/s | 26 µM (≈ 8.09 µg/mL) |  |  | 
CCCCCCc1ccc(C(=O)CCN2CCOCC2)cc1 | 4.1 µM | 2.7 µM | 7.2 µM | 20.8 µM |  | 110 µM (≈ 33.4 µg/mL) | 1210 10^-6 cm/s |  | 
C=C(C)C(=O)c1ccc(CCCCCCC)cc1 | 52.9 µM | 23.2 µM | 10.7 µM | 18.7 µM | 43 ×10⁻⁶ cm/s | 37 µM (≈ 9.04 µg/mL) |  |  | 
CCCCCCc1ccc(C(=O)CCN(C(C)C)C(C)C)cc1 | 4.1 µM | 2 µM | 15.4 µM | 20.7 µM |  | 55 µM (≈ 17.5 µg/mL) |  |  | 
CCCCCCc1ccc(C(=O)CCBr)cc1 | 4.2 µM | 3 µM | 40.1 µM | 17 µM |  | 85 µM (≈ 25.3 µg/mL) |  |  | 
C=CC(=O)Oc1ccc(CCCCC)cc1 | > 100 µM | 55.8 µM | 21.2 µM | 36.5 µM |  |  |  |  | 
CCCCCCc1ccc(NC(=O)/C=C/c2ccccc2)cc1 | > 100 µM | > 100 µM |  |  |  |  |  |  | 
CCCCCCc1ccc(NC(=O)/C=C\C(=O)O)cc1 | 17.5 µM | 20.3 µM | > 200 µM | 148 µM |  | 418 µM (≈ 115 µg/mL) |  |  | 
C=CC(=O)c1ccc(CCCC)cc1 | 71 µM | 66 µM | 9.9 µM | 25.6 µM |  |  |  |  | 
CCCCCCCc1ccc(C(=O)/C=C/c2ccccc2)cc1 | > 100 µM | > 100 µM | > 200 µM | 57 µM |  | 30 µM (≈ 9.19 µg/mL) |  |  | 
CCCCCCCc1ccc(C(=O)C=C(C)C)cc1 | > 100 µM | > 100 µM | > 200 µM | > 200 µM |  | 24 µM (≈ 6.2 µg/mL) |  |  | 
